INS-1E rescue = preserves ATP levels in cytokine-treated INS-1E cells. INS-1E cytokine-induced death, ATP luminescence, 48 h; normalised: neutral wells 0, positive control 100. protection from cytokine-induced ATP loss, % at 10 µM. 20,000 compounds, 0.1% hits;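 active means mean replicate protection from cytokine-induced ATP loss at least 50% and at least 75% of replicates each reaching 50%; inconclusive means meets only one of the two criteria, mean or replicate share; inactive means fails both the mean and replicate share criteria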
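Test system: INS-1E rat cells | Quantity: 8000 cells per well | Medium: Phenol-red-free RPMI with 5% fetal bovine serum | Reagent: Cytokine cocktail of IFN-γ, TNF-α and IL-1β | Doses: One compound concentration, pin transfer | Timing: 48 h co-treatment, 10 min post-lysis read | Technique: Luminescent ATP assay (CellTiter-Glo)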
T cruzi HTS = intracellular Trypanosoma cruzi inhibition; activity score (inhibition), % at 5.01 µM; 22,000 compounds, 4.9% hits; intracellular Trypanosoma cruzi in host cells, plate reader; in the data active means activity score above about 55%; inconclusive means no clear call, values can overlap the other calls;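 further: parasites and compound incubated about four days before reading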
A1 apoptosis 2 = compounds inhibiting A1, read as caspase activation | AID 2465 | MEF A1-2A-BIM cells, caspase-Glo luminescence, 3 h; percent of clofoctol response, DMSO zero | caspase activation, % (concentration not given with the values) | 24,000 tested, under 10 active; in the data active means caspase activation above about 5.9%; inconclusive means no clear call, values can overlap the other calls; inactive means below about 2.2%
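system = A1-2A-BIM-expressing MEF cells | quantity = 2500 MEF cells/well | dosing = 50 nL compound per well, pinned | schedule = overnight cell settling, then 3 h compound exposure, 37 °C | signal = luminescence from DEVD-luciferin Caspase-Glo reagent, 1:1 in 50 mM HEPES, 1 h RT | read-out = Caspase-3/7 activation, seen as rise in luminescence signal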
A number is an active result; - = inactive; ? = inconclusive; . = not tested or not shown. The entries come from a sample that favours hits as a whole.

SMILES	INS-1E rescue	T cruzi HTS	A1 apoptosis 2
C[C@@H]1CCCCO[C@@H](CN(C)C(=O)Nc2ccc(C(F)(F)F)cc2)[C@@H](C)CN([C@H](C)CO)C(=O)c2cc(NC(=O)Nc3ccccc3)ccc2O1	-	64	-
C[C@H](CO)N1C[C@H](C)[C@H](CN(C)Cc2ccc(Cl)c(Cl)c2)Oc2ccc(NC(=O)Cc3cn(C)c4ccccc34)cc2C1=O	-	56	-
C[C@H](CO)N1C[C@H](C)[C@@H](CN(C)Cc2ccc(C(F)(F)F)cc2)OCc2cnnn2CCCC1=O	.	60.6	-
C[C@H]1CCCCO[C@H](CN(C)C(=O)Nc2ccc(C(F)(F)F)cc2)[C@@H](C)CN([C@@H](C)CO)C(=O)c2cc(NC(=O)Nc3ccc(F)cc3)ccc2O1	.	.	-
Cc1ccc(S(=O)(=O)Nc2cccc3c2O[C@@H](CN(C)S(=O)(=O)c2ccc(F)cc2)[C@@H](C)CN([C@H](C)CO)C3=O)cc1	-	-	-
O=C(N/N=C/c1ccncc1Br)c1ccccc1O	-	-	-
O=C(N/N=C/c1cc(Br)cc(Br)c1O)c1ccccc1O	-	83	-
Cc1ccccc1/C=N/NC(=O)c1cccc(C(=O)NO)c1	-	-	-
C[C@@H]1CN([C@H](C)CO)C(=O)c2cccc(NS(=O)(=O)c3ccc(F)cc3)c2O[C@@H]1CN(C)C(=O)NC1CCCCC1	-	-	-
Cc1noc(C)c1S(=O)(=O)N(C)C[C@H]1OCCCC[C@H](C)Oc2ccc(NC(=O)NC3CCCCC3)cc2C(=O)N([C@H](C)CO)C[C@H]1C	.	.	-
COc1ccc(NC(=O)Nc2ccc3c(c2)CC(=O)N([C@@H](C)CO)C[C@H](C)[C@H](CN(C)Cc2ccc(-c4ccccc4)cc2)O3)cc1	-	71	-
COc1cccc(-n2cc(C(=O)NO)nn2)c1	.	.	-
C[C@H]1CN([C@@H](C)CO)C(=O)c2cccc(NS(=O)(=O)c3ccccc3)c2O[C@H]1CN(C)CC1CC1	-	-	-
O=C(N/N=C\c1ccc2ccccc2c1O)c1ccccc1O	-	62	.
Cc1ccc(S(=O)(=O)Nc2ccc3c(c2)C(=O)N([C@@H](C)CO)C[C@@H](C)[C@H](CN(C)C(=O)Nc2ccc(C(F)(F)F)cc2)OCCCC[C@@H](C)O3)cc1	.	.	-
Cc1ccc(S(=O)(=O)N(C)C[C@@H]2Oc3ccc(NC(=O)Nc4cccc5ccccc45)cc3CC(=O)N([C@@H](C)CO)C[C@@H]2C)cc1	-	-	.
C[C@@H]1CN([C@@H](C)CO)C(=O)c2cccc(NC(=O)c3ccncc3)c2O[C@H]1CN(C)Cc1ccc(-c2ccccc2)cc1	-	82.7	.
O=C(O)CCCCCC(=O)N/N=C/CCC1CCCCC1	-	-	-
C[C@H](CO)N1C[C@H](C)[C@H](CN(C)C(=O)Nc2ccc(C(F)(F)F)cc2)Oc2c(NC(=O)NC3CCCCC3)cccc2C1=O	-	75	-
O=C(O)CCCCCCC(=O)N/N=C/c1cc(F)ccc1O	-	-	-
CC(/C=C/C(=O)NO)=C\c1ccccc1OCc1cn(CCNC(=O)Nc2ccccc2)nn1	.	.	-
C[C@@H]1CCCCO[C@H](CN(C)C(=O)NC2CCCCC2)[C@H](C)CN([C@H](C)CO)C(=O)c2cc(NS(C)(=O)=O)ccc2O1	.	.	-
O=C(NN=C1CCCCCC1)c1ccccn1	-	-	-
C[C@@H]1CN([C@@H](C)CO)C(=O)c2cccc(NC(=O)Nc3ccccc3)c2O[C@@H]1CN(C)Cc1ccc(Oc2ccccc2)cc1	-	-	.
COc1ccc(Br)cc1/C=N/NC(=O)c1ccccn1	-	-	-
SMILES	INS-1E rescue	T cruzi HTS	A1 apoptosis 2
COC(=O)CCCCCCC(=O)N/N=C/CC1=C(C)CCCC1(C)C	-	-	-
Cc1ccc(S(=O)(=O)N[C@@H](Cc2ccccc2)C(=O)NCCCN=[N+]=[N-])cc1	.	.	-
Cc1noc(C)c1S(=O)(=O)Nc1ccc2c(c1)CC(=O)N([C@@H](C)CO)C[C@H](C)[C@H](CN(C)Cc1ccccc1)O2	-	-	-
COc1ccc(CN(C)C[C@H]2Oc3ccc(NC(=O)Cc4cn(C)c5ccccc45)cc3CC(=O)N([C@@H](C)CO)C[C@@H]2C)cc1	-	61	-
C[C@@H]1CN([C@@H](C)CO)C(=O)c2cccc(NS(=O)(=O)c3ccccc3)c2O[C@@H]1CN(C)CC1CC1	-	57	-
C=CCOC(=O)C(=O)/C=C/C1CC1	.	.	-
C[C@@H]1CCCCO[C@@H](CN(C)C(=O)Cc2ccccc2)[C@H](C)CN([C@@H](C)CO)C(=O)c2cc(NC(=O)Nc3ccccc3)ccc2O1	.	.	-
C[C@@H]1CCCCO[C@@H](CN(C)Cc2ccc(Cl)c(Cl)c2)[C@@H](C)CN([C@H](C)CO)C(=O)c2cc(NS(=O)(=O)c3ccc(Cl)cc3)ccc2O1	-	72	-
O=C(O)CCCCCC(=O)N/N=C/c1ccc(C(F)(F)F)cc1	-	-	.
CN(CCO)c1ccc(/C=N/NC(=O)c2cccc(C(=O)NO)c2)cc1	-	-	-
C[C@@H]1CN([C@H](C)CO)C(=O)Cc2cc(NC(=O)Nc3ccccc3)ccc2O[C@@H]1CN(C)Cc1ccc(Cl)c(Cl)c1	-	-	.
O=C(C1=C[C@H](c2coc3ccccc3c2=O)C[C@H](OCCCCO)O1)N1CCCCCCC1	.	.	-
CN(C)CCCOc1ccc(/C=N/NC(=O)CCCCCCC(=O)Nc2ccccc2O)cc1	-	87.3	.
C[C@H]1CN([C@@H](C)CO)C(=O)c2cccc(NC(=O)NC3CCCCC3)c2O[C@@H]1CN(C)C(=O)Nc1ccc(C(F)(F)F)cc1	-	-	-
C[C@@H]1CN([C@@H](C)CO)C(=O)Cc2cc(NC(=O)NC3CCCCC3)ccc2O[C@@H]1CN(C)Cc1ccc(Cl)c(Cl)c1	-	-	.
C[C@H](CO)N1C[C@H](C)[C@H](CN(C)Cc2ccc(Oc3ccccc3)cc2)Oc2c(NC(=O)Nc3cccc4ccccc34)cccc2C1=O	-	65.6	-
C[C@H](CO)N1C[C@H](C)[C@@H](CN(C)Cc2ccc(Oc3ccccc3)cc2)Oc2c(NC(=O)Nc3ccccc3)cccc2C1=O	-	77.8	-
C[C@@H]1CN([C@@H](C)CO)C(=O)Cc2cc(NC(=O)Nc3cccc4ccccc34)ccc2O[C@H]1CN(C)Cc1ccccc1	.	.	-
C[C@H](CO)N1C[C@H](C)[C@H](CN(C)Cc2ccc(C(=O)Nc3ccccc3N)cc2)Oc2ccc(NS(=O)(=O)c3ccc(F)cc3)cc2CC1=O	?	64	.
COc1ccc(S(=O)(=O)N(C)C[C@@H]2Oc3ccc(NS(=O)(=O)c4ccc(C)cc4)cc3CC(=O)N([C@@H](C)CO)C[C@@H]2C)cc1	-	-	.

Bioassay records (PubChem BioAssay)
